Test results: ChEMBL document CHEMBL4364265, “Oridonin derivatives as potential anticancer drug candidates triggering apoptosis through mitochondrial pathway in the liver cancer cells” (Eur J Med Chem, 2019)
Calls of active or inactive are those of the source. The rule behind the calls is not given here.

Key:
[1] = Selectivity index, ratio of IC50 for human LO2 cells to IC50 for human PLC/PRF/5 cells
Summary of the method: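 L-O2 and PLC/PRF/5 cells were grown in DMEM with 10% FBS at 37 °C and 5% CO₂. For CCK-8 proliferation, 10,000 cells per well were pre-incubated 24 h, then exposed to compound in DMSO for 72 h. CCK-8 was added for 4 h and A450 read. IC50 came from dose–response curves; SI is IC50(L-O2)/IC50(PLC/PRF/5).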

PLC-PRF-5 [2] = experiment: Induction of cell cycle arrest in human PLC/PRF/5 cells assessed as accumulation at G2 phase at 0.25 uM incubated for 24 hrs by PI staining based flow cytometric analysis (reference value: 18.05%); assay type: functional
PLC-PRF-5 [3] = experiment: Induction of cell cycle arrest in human PLC/PRF/5 cells assessed as accumulation at G1 phase at 0.5 uM incubated for 24 hrs by PI staining based flow cytometric analysis (reference value: 34.78%); assay type: functional
PLC-PRF-5 [4] = experiment: Induction of cell cycle arrest in human PLC/PRF/5 cells assessed as accumulation at S phase at 0.5 uM incubated for 24 hrs by PI staining based flow cytometric analysis (reference value: 42.03%); assay type: functional
HepG2 [5] = experiment: Induction of cell cycle arrest in human HepG2 cells assessed as accumulation at G1 phase at 0.25 uM incubated for 24 hrs by PI staining based flow cytometric analysis (reference value: 37.06%); assay type: functional
HepG2 [6] = experiment: Induction of cell cycle arrest in human HepG2 cells assessed as accumulation at S phase at 0.25 uM incubated for 24 hrs by PI staining based flow cytometric analysis (reference value: 35.46%); assay type: functional
HepG2 [7] = experiment: Induction of cell cycle arrest in human HepG2 cells assessed as accumulation at G2 phase at 0.25 uM incubated for 24 hrs by PI staining based flow cytometric analysis (reference value: 25.55%); assay type: functional
HepG2 [8] = experiment: Induction of cell cycle arrest in human HepG2 cells assessed as accumulation at S phase at 0.5 uM incubated for 24 hrs by PI staining based flow cytometric analysis (reference value: 35.46%); assay type: functional
HepG2 [9] = experiment: Induction of cell cycle arrest in human HepG2 cells assessed as accumulation at G2 phase at 1 uM incubated for 24 hrs by PI staining based flow cytometric analysis (reference value: 25.55%); assay type: functional
PLC-PRF-5 [10] = experiment: Induction of apoptosis in human PLC/PRF/5 cells assessed as early apoptotic cells at 0.25 uM incubated for 24 hrs by annexin V staining based cell counting method (reference value: 5.65%); assay type: functional
PLC-PRF-5 [11] = experiment: Induction of apoptosis in human PLC/PRF/5 cells assessed as late apoptotic cells at 0.25 uM incubated for 24 hrs by annexin V staining based cell counting method (reference value: 4.81%); assay type: functional
HepG2 [12] = experiment: Induction of apoptosis in human HepG2 cells assessed as live cells at 0.25 uM incubated for 24 hrs by annexin V staining based cell counting method (reference value: 87.35%); assay type: functional
HepG2 [13] = experiment: Induction of apoptosis in human HepG2 cells assessed as necrotic cells at 0.5 uM incubated for 24 hrs by annexin V staining based cell counting method (reference value: 3.40%); assay type: functional
HepG2 [14] = experiment: Induction of apoptosis in human HepG2 cells assessed as early apoptotic cells at 1 uM incubated for 24 hrs by annexin V staining based cell counting method (reference value: 3.60%); assay type: functional
PLC-PRF-5 [15] = experiment: Induction of mitochondrial membrane potential loss in human PLC/PRF/5 cell incubated for 24 hrs by JC1 staining based fluorescence microscopic method; assay type: functional
Summary of the method: (§1)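 Cells seeded in 12-well plates, cultured 12 h, treated 24 h (0, 0.25, 0.5, 1 µM). After a PBS wash, stained with JC-1 in medium for 20 min at 37 °C and washed three times. Red aggregate and green monomer fluorescence were imaged by fluorescence microscopy; the red/green ratio was taken; three independent experiments.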

HepG2 [16] = experiment: Induction of mitochondrial membrane potential loss in human HepG2 cell incubated for 24 hrs by JC1 staining based fluorescence microscopic method; assay type: functional; summary of the method: as §1
PLC-PRF-5 [17] = experiment: Induction of ROS generation in human PLC/PRF/5 cells by DCFH-DA staining-based flow cytometric analysis; assay type: functional, cell-based
Summary of the method: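 Cells were treated with 0, 0.25, 0.5 or 1 µM compound, stained with 10 µM DCFH-DA for 20 min at 37 °C, washed three times, resuspended in PBS and read by flow cytometry. Data are mean ± SD of three independent experiments.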

HepG2 [18] = experiment: Induction of apoptosis in human HepG2 cells assessed as upregulation of Bax protein expression level incubated for 24 hrs by Western blot analysis; assay type: functional, cell-based
Summary of the method: (§2)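 Cells were treated 24 h in DMEM with 0, 0.25, 0.5, 1.0 or 1.25 µM compound. Adherent and floating cells were lysed in RIPA on ice and protein measured by BCA. Equal protein was run on 7.5–12.5% SDS-PAGE and transferred to PVDF. Membranes were blocked in 5% milk/PBST, incubated with primary antibody overnight at 4 °C, and detected by ECL.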

HepG2 [19] = experiment: Induction of apoptosis in human HepG2 cells assessed as increase in cytochrome c protein expression level at 0.25 to 1.25 uM incubated for 24 hrs by Western blot analysis; assay type: functional, cell-based; summary of the method: as §2
PLC-PRF-5 [20] = experiment: Induction of apoptosis in human PLC/PRF/5 cells assessed as increase in cytochrome c protein expression level at 0.25 to 1.25 uM incubated for 24 hrs by Western blot analysis; assay type: functional, cell-based; summary of the method: as §2
PLC-PRF-5 [21] = experiment: Induction of apoptosis in human PLC/PRF/5 cells assessed as upregulation of cleaved caspase 3 protein expression level incubated for 24 hrs by Western blot analysis; assay type: functional, cell-based
Summary of the method: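 After 24 h exposure (0, 0.25, 0.5, 1.0 and 1.25 µM), adherent plus floating cells collected, lysed in RIPA on ice 30 min, protein quantified by BCA; equal protein run on 7.5–12.5% SDS gels, transferred to PVDF, blocked 30 min in 5% milk/PBST, primary antibody overnight at 4 °C, ECL detection.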

PLC-PRF-5 [22] = experiment: Induction of apoptosis in human PLC/PRF/5 cells assessed as upregulation of cleaved PARP protein expression level incubated for 24 hrs by Western blot analysis; assay type: functional, cell-based; summary of the method: as §2
HepG2 [23] = experiment: Induction of apoptosis in human HepG2 cells assessed as change in p53 protein expression level at 0.25 to 1.25 uM incubated for 24 hrs by Western blot analysis; assay type: functional, cell-based; summary of the method: as §2
PLC-PRF-5 [24] = experiment: Antitumour activity against human PLC/PRF/5 cells xenografted in nude mouse assessed as tumour growth inhibition at 10 mg/kg, iv administrated once every 3 days for 4 weeks; assay type: functional, organism-based
Summary of the method: (§3)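 PLC/PRF/5 xenograft. 2 × 10^7 cells in 0.2 mL saline were injected s.c. into the right forelimb of nude mice. At about 120 mm3, mice were randomized into 3 groups of 6 and dosed i.v. at 10 mg/kg once every three days for 4 weeks. Vehicle was 10% N-methylpyrrolidone/12% Tween-80/78% saline. Volume (a×b²/2) and body weight were recorded daily, and tumors were excised and weighed at the end.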

PLC-PRF-5 [25] = experiment: Antitumour activity against human PLC/PRF/5 cells xenografted in nude mouse assessed as reduction in tumour weight at 10 mg/kg, iv administrated once every 3 days for 4 weeks relative to control; assay type: functional; parameters: scale not given: the % may be the effect or the level left; summary of the method: as §3

Which results are given for `C=C1C(=O)[C@]23[C@H](OC(=O)/C=C/c4ccc(OC)cc4)[C@H]1CC[C@H]2[C@@]12CO[C@]3(O)[C@@H](O)[C@@H]1C(C)(C)CC[C@@H]2O`?
Ratio IC50 [1]: 1.8; Activity (PLC-PRF-5 [2]): 12.59%; Activity (PLC-PRF-5 [3]): 43.49%; Activity (PLC-PRF-5 [4]): 39.83%; Activity (HepG2 [5]): 38.04%; Activity (HepG2 [6]): 33.94%; Activity (HepG2 [7]): 24.78%; Activity (HepG2 [8]): 34.53%; Activity (HepG2 [9]): 22.67%; Activity (PLC-PRF-5 [10]): 9.43%; Activity (PLC-PRF-5 [11]): 9.14%; Activity (HepG2 [12]): 81.95%; Activity (HepG2 [13]): 5.75%; Activity (HepG2 [14]): 21.8%; Activity (PLC-PRF-5 [15]): Dose-dependent effect; Activity (HepG2 [16]): Dose-dependent effect; Activity (PLC-PRF-5 [17]): Dose-dependent effect; Activity (HepG2 [18]): Dose-dependent effect; Activity (HepG2 [19]): Active; Activity (PLC-PRF-5 [20]): Active; Activity (PLC-PRF-5 [21]): Dose-dependent effect; Activity (PLC-PRF-5 [22]): Dose-dependent effect; Activity (HepG2 [23]): inactive; TGI (PLC-PRF-5 [24]): Active; Activity (PLC-PRF-5 [25]): 38.1%
